The subject of data set [1] is Toxoplasma gondii. The data set is described as follows: Antiparasitic activity against tachyzoite stage of Toxoplasma gondii PRU infected in HFF assessed as inhibition of parasite growth at 10 uM after 72 hrs by yellow fluorescence reporter gene assay. The format is functional. Background: In a reporter assay the amount or activity of a reporter protein is the signal.

Data set [2] deals with T1, Enoyl-acyl carrier reductase (Toxoplasma gondii, UniProt Q6UCJ9).
T1 sequence (Q6UCJ9 whole entry): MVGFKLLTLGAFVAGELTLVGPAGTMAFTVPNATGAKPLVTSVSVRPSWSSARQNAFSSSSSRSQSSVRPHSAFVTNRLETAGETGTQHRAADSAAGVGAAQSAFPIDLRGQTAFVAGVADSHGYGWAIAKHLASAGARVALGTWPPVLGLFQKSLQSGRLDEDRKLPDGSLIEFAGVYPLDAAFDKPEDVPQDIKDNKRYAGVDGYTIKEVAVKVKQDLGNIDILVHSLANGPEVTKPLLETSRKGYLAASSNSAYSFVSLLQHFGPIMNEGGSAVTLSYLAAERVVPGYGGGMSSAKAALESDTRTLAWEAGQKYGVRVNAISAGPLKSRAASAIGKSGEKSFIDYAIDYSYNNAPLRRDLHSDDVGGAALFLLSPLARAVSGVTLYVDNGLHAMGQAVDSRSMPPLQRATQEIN
The data set is described as follows: Inhibition of Toxoplasma gondii enoyl-ACP reductase-NADH complex.

Data set [3] relates to Toxoplasma gondii. The data set is described as follows: Antiparasitic activity against tachyzoite stage of Toxoplasma gondii RH infected in HFF assessed as inhibition of parasite growth after 72 hrs by yellow fluorescence reporter gene assay. The data set is classed as functional. In short, it runs like this:
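HFF infected with 3200 RH-YFP tachyzoites (type 1, stably transfected with yellow fluorescence gene) and treated with compound at the indicated concentrations. Relative YFP fluorescence read after 72 h at excitation/emission 510/540 nm. Controls: pyrimethamine/sulfadiazine (positive), 0.1% DMSO (negative).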

In the next data set the test system is HFF. The data set is described as follows: Cytotoxicity against HFF assessed as cell viability at 10 uM after 72 hrs by WST-1 assay. The data set is classed as cell-based. The following applies: human. In short, it runs like this: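 Host HFF incubated with compound at 10 µM for 72 h. Viability read by WST-1 staining. DMSO at several concentrations in the culture medium gave a standard toxicity curve.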
(Tetrazolium dyes change colour on reduction, which living cells bring about.)

The next data set concerns PC-3. The data set is described as follows: Cytotoxicity against human PC3 cells at 10 uM after 96 hrs by luciferase reporter gene assay. The format is cell-based. The following applies: pc-3, 96 h. In short, it runs like this:
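Confluent luciferase-expressing PC3-Luc cells in phenol red-free DMEM (10% FCS, 1% L-glutamine, 1% penicillin-streptomycin) given compound at 10 nM–10 µM. D-luciferin potassium salt added at 150 µg/ml at 48 and 96 h, then bioluminescence imaged for 1 min. Cytotoxicity taken as loss of signal. Controls: 1% Triton X (positive) and vehicle.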

Converted amounts (≈) assume the structure as drawn. The source made the active and inactive calls. The rule behind the calls is not given here.

By IC50 is commonly meant the midpoint of a concentration-inhibition curve. Higher therefore signals weaker potency in that assay. As usually defined, the MIC50 is the lowest concentration that inhibits either 50% of growth or 50% of the strains tested, depending on the study. As for `Cc1ccc(Cn2cnc3cc(C)c(C)cc32)cc1`, the inhibition entry with Toxoplasma gondii [1] is “Active”. The molecule further displayed a concentration for half-maximal inhibition (IC50) in data set [2] greater than 1000 nM. For the same molecule, the MIC50 with Toxoplasma gondii [3] is greater than 10 µM. Further, the Activity result in the data set with HFF and in the data set on PC-3 was “Non-toxic” each time.
In the case of `Cc1cc2ncn(Cc3ccc(Cl)cc3)c2cc1C`, the IC50 in data set [2] was greater than 1000 nM. Besides, the MIC50 in the data set on Toxoplasma gondii [3] turned out to be 4 µM (≈ 1.08 µg/mL). The Activity entry in the data set with HFF and with PC-3 was “Non-toxic” each time.
As to `Cc1cc2ncn(Cc3ccc(Cl)c(Cl)c3)c2cc1C`, the inhibition result in the data set on Toxoplasma gondii [1] was “Active”. The same molecule came in with an IC50 in data set [2] greater than 1000 nM. The MIC50 in the data set with Toxoplasma gondii [3] turned out to be 2.5 µM (≈ 0.763 µg/mL). Moreover, the Activity entry in the data set with HFF and with PC-3 was “Non-toxic” throughout.

(Values after ChEMBL document CHEMBL3112563, “The benzimidazole based drugs show good activity against T. gondii but poor activity against its proposed enoyl reductase enzyme target” (Bioorg Med Chem Lett, 2014).)
